In paper PMC7993281 (Clinical and Translational Science, 2020):

Tests used:
Type in all cases: in vivo, human
[1] = MAD study tolerability/safety
How it was run: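 Healthy men and women aged 18–55 years, BMI 18–30 kg/m2, 8 active and 2 placebo per cohort. Oral 30–1,000 mg b.i.d. for 7 days with staggered dosing. Subjects were confined until 72 h after the last dose, with follow-up at 29–34 days. AEs, vital signs, ECG, physical examination and clinical laboratory tests were recorded and summarised descriptively.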

[2] = Cardiodynamic and exposure-response analysis of QT interval
Multiple-ascending dose = settings: for Tmax: median (range); for CL renal: urine and plasma
How it was run: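 Oral 30, 100, 300 or 1,000 mg b.i.d. for 7 days in healthy men and women, n = 8 active per dose. Plasma sampled for 12 h on Day 1, at trough on Days 2–6, and up to 72 h after the last dose. Urine collected predose Day 1 and 0–12 h on Day 7. Validated LC-MS/MS. Noncompartmental analysis gave AUCτ, accumulation index and CLR.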

[3] = system: glucosylceramide (GlcCer) plasma concentration; experiment: MAD study pharmacodynamics: plasma GlcCer
How it was run: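 Healthy men and women (1:1), 8 active and 2 placebo per cohort. Oral 30, 100, 300 or 1,000 mg b.i.d. for 7 days. Morning dose after a 10-hour fast, evening dose 2 hours after dinner. Plasma sampled on Days 1, 2, 4 and 7 and at 24, 48 and 72 h after the last dose. Validated LC-MS/MS. Percent change from Day 1 predose.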

[4] = Day 7, 30 mg b.i.d., geometric mean (95% CI)
[5] = Day 7, 100 mg b.i.d., geometric mean (95% CI)
[6] = Day 7, 300 mg b.i.d., geometric mean (95% CI)
[7] = Day 7, 1,000 mg b.i.d., geometric mean (95% CI)
[8] = both, human, plasma, oral, 30 mg
[9] = both, human, plasma, oral, 100 mg
[10] = both, human, plasma, oral, 300 mg
[11] = both, human, plasma, oral, 1000 mg b.i.d.

- AI, accumulation index (Multiple-ascending dose; [4]): 1.085 (0.993, 1.185)
- UPE, percentage of dose excreted unchanged in urine (Multiple-ascending dose; [4]): 55.12 (52.08, 58.34) %
- AI, accumulation index (Multiple-ascending dose; [5]): 1.037 (0.930, 1.156)
- UPE, percentage of dose excreted unchanged in urine (Multiple-ascending dose; [5]): 53.55 (44.68, 64.19) %
- AI, accumulation index (Multiple-ascending dose; [6]): 1.101 (1.012, 1.198)
- UPE, percentage of dose excreted unchanged in urine (Multiple-ascending dose; [6]): 48.35 (40.84, 57.24) %
- AI, accumulation index (Multiple-ascending dose; [7]): 1.001 (0.942, 1.064)
- UPE, percentage of dose excreted unchanged in urine (Multiple-ascending dose; [7]): 45.54 (41.54, 49.92) %
- increased exposure (Cmax and AUCτ) in female compared to male subjects (Multiple-ascending dose; all dose groups combined, steady‐state): around 30%
- time to steady‐state concentrations (Multiple-ascending dose; b.i.d. dosing): ≤ 2 days
- accumulation after multiple doses (Multiple-ascending dose; b.i.d. for 7 days): did not accumulate
- AUC (Multiple-ascending dose; [8]): 1310 ng·h/mL
- AUC(0-t) (Multiple-ascending dose; [8]): 1200 ng·h/mL
- Cmax (Multiple-ascending dose; both, human, plasma, oral, 30 mg, Cmax, Day 7, 30 mg b.i.d., geometric mean (95% CI)): 413 ng/mL
- Tmax (Multiple-ascending dose; both, human, plasma, oral, 30 mg, Day 1, 30 mg b.i.d.): 0.9 h
- Tmax (Multiple-ascending dose; both, human, plasma, oral, 30 mg, Day 7, 30 mg b.i.d.): 0.9 h
- AUC (Multiple-ascending dose; [9]): 4650 ng·h/mL
- AUC(0-t) (Multiple-ascending dose; [9]): 4480 ng·h/mL
- Cmax (Multiple-ascending dose; both, human, plasma, oral, 100 mg, Cmax, Day 1, 100 mg b.i.d., geometric mean (95% CI)): 1340 ng/mL
- Cmax (Multiple-ascending dose; both, human, plasma, oral, 100 mg, Cmax, Day 7, 100 mg b.i.d., geometric mean (95% CI)): 1270 ng/mL
- Tmax (Multiple-ascending dose; both, human, plasma, oral, 100 mg, Day 1, 100 mg b.i.d.): 0.9 h
- Tmax (Multiple-ascending dose; both, human, plasma, oral, 100 mg, Day 7, 100 mg b.i.d.): 1.3 h
- AUC (Multiple-ascending dose; [10]): 16800 ng·h/mL
- AUC(0-t) (Multiple-ascending dose; [10]): 15200 ng·h/mL
- Cmax (Multiple-ascending dose; both, human, plasma, oral, 300 mg, Cmax, Day 1, 300 mg b.i.d., geometric mean (95% CI)): 3760 ng/mL
- Cmax (Multiple-ascending dose; both, human, plasma, oral, 300 mg, Cmax, Day 7, 300 mg b.i.d., geometric mean (95% CI)): 3990 ng/mL
- Tmax (Multiple-ascending dose; both, human, plasma, oral, 300 mg, Day 1, 300 mg b.i.d.): 1.4 h
- Tmax (Multiple-ascending dose; both, human, plasma, oral, 300 mg, Day 7, 300 mg b.i.d.): 0.9 h
- AUC (Multiple-ascending dose; [11]): 51200 ng·h/mL
- AUC(0-t) (Multiple-ascending dose; [11]): 51200 ng·h/mL
- half-life (Multiple-ascending dose; [11]): 14.7 h
- Cmax (Multiple-ascending dose; both, human, plasma, oral, 1000 mg b.i.d., Cmax, Day 1, 1,000 mg b.i.d., geometric mean (95% CI)): 10600 ng/mL
- Cmax (Multiple-ascending dose; both, human, plasma, oral, 1000 mg b.i.d., Cmax, Day 7, 1,000 mg b.i.d., geometric mean (95% CI)): 10400 ng/mL
- Tmax (Multiple-ascending dose; both, human, plasma, oral, 1000 mg b.i.d., Day 1, 1,000 mg b.i.d.): 1.45 h
- Tmax (Multiple-ascending dose; both, human, plasma, oral, 1000 mg b.i.d., Day 7, 1,000 mg b.i.d.): 2 h
- CL renal (Multiple-ascending dose; both, human, oral, 30 mg): 211 mL/min
- CL renal (Multiple-ascending dose; both, human, oral, 100 mg): 192 mL/min
- CL renal (Multiple-ascending dose; both, human, oral, 300 mg): 144 mL/min
- CL renal (Multiple-ascending dose; both, human, oral, 1000 mg b.i.d.): 148 mL/min
- dose excreted unchanged in urine (Multiple-ascending dose; doses ranging from 30 to 1,000 mg b.i.d.): ~ 50%
- Cmax (Multiple-ascending dose; female, human, plasma, oral, 1000 mg b.i.d., geometric mean Cmax in women, female subjects, 1,000 mg b.i.d. cohort, day 7): 12000 ng/mL
Compound: CCCCCN1C[C@H](O)[C@@H](O)[C@H](O)[C@@H]1CO [sinbaglustat, (2S,3R,4R,5S)‐2‐(hydroxymethyl)‐1‐pentylpiperidine‐3,4,5‐triol]
- Muscle twitching (subjects) ([1]; MAD 1,000 mg b.i.d. (n = 8)): 1
- Nausea (subjects) ([1]; MAD 1,000 mg b.i.d. (n = 8)): 3
- Palpitations (subjects) ([1]; MAD 1,000 mg b.i.d. (n = 8)): 1
- Vomiting (subjects) ([1]; MAD 1,000 mg b.i.d. (n = 8)): 2
- female subjects reporting headache (of 4) ([1]; MAD 1,000 mg b.i.d., female subjects): 4
- subjects reporting AEs (of 32 treated) ([1]; MAD, all doses): 19
- subjects reporting dizziness (of 32) ([1]; MAD, all doses): 10
- subjects reporting headache (of 32) ([1]; MAD, all doses): 8
- subjects reporting AEs ([1]; MAD, all doses, 32 subjects): 59%
- total AEs reported ([1]; MAD, all doses, 32 subjects): 66
- effect on QTcF, HR, PR, and QRS intervals ([2]; change‐from‐baseline and placebo‐adjusted change‐from‐baseline): no clinically relevant effect
- slope of concentration–ΔΔQTcF relationship ([2]; linear mixed‐effects model, 90% CI −0.00008 to 0.00056, statistically nonsignificant): 0.0002 ms per ng/mL
- treatment effect‐specific intercept ([2]; linear mixed‐effects model, nonstatistically significant): -2.7 ms
- GlcCer during the treatment period ([3]; 30 mg b.i.d.): remained at baseline
- GlcCer increase from baseline concentration ([3]; 30 mg b.i.d., 72 hours after the last dose): 32%
- GlcCer percentage change from baseline ([3]; 100 mg b.i.d., 48 hours after the last dose): –7%
- GlcCer percentage change from baseline ([3]; 300 mg b.i.d., 72 hours after the last dose): –1%
- GlcCer percentage change from baseline ([3]; 1,000 mg b.i.d., 72 hours after the last dose): –19%
- reduction in GlcCer ([3]; highest tested dose (1,000 mg b.i.d.), repeated treatment): 72%
